Calls of active or inactive are those of the source. The rule behind the calls is not given here.
What was measured:
[1] = target: Sodium-dependent noradrenaline transporter (Homo sapiens, UniProt P23975); assay: Inhibition of re-uptake of [3H]MPP+ at human NET expressed in HEK293 cells preincubated for 5 mins followed by […] addition measured after 3 min by liquid scintillation counting; format: cell-based; conditions: hek293
Summary of the method: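 HEK293 cells stably expressing human DAT or NET, seeded on PDL-coated plates 24 h before. Preincubated 5 min in Krebs–HEPES buffer pH 7.3 with compound at 0.001 μM to 1 mM (DMSO stock diluted in buffer). Substrate then added: 0.2 μM [3H]dopamine for DAT, 1 min; 0.05 μM [3H]MPP+ for NET, 3 min. Room temperature. Uptake stopped with ice-cold buffer. Cells lysed in 1% SDS and counted by scintillation. Unspecific uptake defined with 10 μM mazindol. IC50 by nonlinear regression.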

[2] = target: Sodium-dependent serotonin transporter (Homo sapiens, UniProt P31645); assay: Inhibition of re-uptake of [3H]-5-HT at human SERT expressed in HEK293 cells preincubated for 5 mins followed by [3H]-dopamine addition measured after 1 min by liquid scintillation counting; format: cell-based; conditions: hek293
Sodium-dependent serotonin transporter, sequence (P31645 whole entry): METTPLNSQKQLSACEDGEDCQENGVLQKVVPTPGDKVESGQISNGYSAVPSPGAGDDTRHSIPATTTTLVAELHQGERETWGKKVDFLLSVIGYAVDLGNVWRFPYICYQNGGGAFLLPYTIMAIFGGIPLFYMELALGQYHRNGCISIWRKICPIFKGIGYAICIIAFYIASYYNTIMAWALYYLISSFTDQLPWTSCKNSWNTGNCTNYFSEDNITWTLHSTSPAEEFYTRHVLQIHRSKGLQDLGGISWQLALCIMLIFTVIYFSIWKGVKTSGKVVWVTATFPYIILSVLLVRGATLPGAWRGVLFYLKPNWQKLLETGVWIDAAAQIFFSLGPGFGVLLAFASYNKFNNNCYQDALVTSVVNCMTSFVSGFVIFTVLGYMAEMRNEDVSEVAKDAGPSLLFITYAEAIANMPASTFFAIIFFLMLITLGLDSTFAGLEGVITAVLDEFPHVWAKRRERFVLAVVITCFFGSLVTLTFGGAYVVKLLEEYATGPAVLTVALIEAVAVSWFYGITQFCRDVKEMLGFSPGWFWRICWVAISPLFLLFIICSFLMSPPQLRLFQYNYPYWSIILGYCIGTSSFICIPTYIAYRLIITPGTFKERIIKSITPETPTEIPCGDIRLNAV

Rattus norvegicus [3] = assay: Neurotoxicity in Sprague-Dawley rat assessed as effect on total distance traveled at 10 mg/kg, ip administered 30 mins prior to test by open field test relative to control; format: toxicity, organism-based; conditions: in vivo, 0.5 h
Summary of the method: (§1)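 Male Sprague–Dawley rats, 10 per group, given 10 mg/kg ip daily for 10 days and 30 min before each test. DMSO vehicle group as control. Open field arena 100 × 100 cm with 40 cm walls. Animals video-tracked for 10 min.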

Rattus norvegicus [4] = assay: Neurotoxicity in Sprague-Dawley rat assessed as effect on resting time at 10 mg/kg, ip administered 30 mins prior to test by open field test relative to control; format: toxicity, organism-based; conditions: in vivo, 0.5 h; summary of the method: as §1
Rattus norvegicus [5] = assay: Neurotoxicity in Sprague-Dawley rat assessed as effect on local movements at 10 mg/kg, ip administered 30 mins prior to test by open field test relative to control; format: toxicity, organism-based; conditions: in vivo, 0.5 h; summary of the method: as §1
Rattus norvegicus [6] = assay: Neurotoxicity in Sprague-Dawley rat assessed as effect on average velocity at 10 mg/kg, ip administered 30 mins prior to test by open field test relative to control; format: toxicity, organism-based; conditions: in vivo, 0.5 h; summary of the method: as §1
Rattus norvegicus [7] = assay: Neurotoxicity in Sprague-Dawley rat assessed as effect on number of crossings of the center at 10 mg/kg, ip administered 30 mins prior to test by open field test relative to control; format: toxicity, organism-based; conditions: in vivo, 0.5 h; summary of the method: as §1
Rattus norvegicus [8] = assay: Neurotoxicity in Sprague-Dawley rat assessed as effect on time spent at the margin at 10 mg/kg, ip administered 30 mins prior to test by open field test relative to control; format: toxicity, organism-based; conditions: in vivo, 0.5 h; summary of the method: as §1
Rattus norvegicus [9] = assay: Neurotoxicity in Sprague-Dawley rat assessed as effect on time spent in the left open arm at 10 mg/kg, ip administered 30 mins prior to test by elevated plus maze test relative to control; format: toxicity, organism-based; conditions: in vivo, 0.5 h
Summary of the method: (§2)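 Male Sprague–Dawley rats, 10 per group, dosed 10 mg/kg ip daily for 10 days and 30 min before testing. DMSO vehicle controls. Elevated plus maze, rats placed centrally and video-tracked. Recorded: time in closed and open arms, arm entries, path length.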

Rattus norvegicus [10] = assay: Neurotoxicity in Sprague-Dawley rat assessed as effect on time spent in the left closed arm at 10 mg/kg, ip administered 30 mins prior to test by elevated plus maze test relative to control; format: toxicity, organism-based; conditions: in vivo, 0.5 h; summary of the method: as §2
Rattus norvegicus [11] = assay: Neurotoxicity in Sprague-Dawley rat assessed as effect on total distance traveled at 10 mg/kg, ip administered 30 mins prior to test by elevated plus maze test relative to control; format: toxicity, organism-based; conditions: in vivo, 0.5 h; summary of the method: as §2
Rattus norvegicus [12] = assay: Neurotoxicity in Sprague-Dawley rat assessed as effect on distance traveled in open arms at 10 mg/kg, ip administered 30 mins prior to test by elevated plus maze test relative to control; format: toxicity, organism-based; conditions: in vivo, 0.5 h; summary of the method: as §2
Rattus norvegicus [13] = assay: Neurotoxicity in Sprague-Dawley rat assessed as effect on time spent in open arm at 10 mg/kg, ip administered 30 mins prior to test by elevated plus maze test relative to control; format: toxicity, organism-based; conditions: in vivo, 0.5 h; summary of the method: as §2
Rattus norvegicus [14] = assay: Neurotoxicity in Sprague-Dawley rat assessed as effect on resting time at 10 mg/kg, ip administered 30 mins prior to test by elevated plus maze test relative to control; format: toxicity, organism-based; conditions: in vivo, 0.5 h; summary of the method: as §2
Rattus norvegicus [15] = assay: Neurotoxicity in Sprague-Dawley rat assessed as effect on time spent on revolving rod at 10 mg/kg, ip administered 30 mins prior to test by rotarod test relative to control; format: toxicity, organism-based; conditions: in vivo, 0.5 h
Summary of the method: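 Male Sprague–Dawley rats, 10 per group, dosed 10 mg/kg ip daily for 10 days and 30 min before testing. DMSO vehicle controls. Rotarod, time spent on the revolving rod recorded.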

Rattus norvegicus [16] = assay: Neurotoxicity in Sprague-Dawley rat assessed as body position score at 10 mg/kg, ip administered 30 mins prior to test (reference value: 1.8 +/- 0.4216); format: toxicity, organism-based; conditions: in vivo, 0.5 h
Rattus norvegicus [17] = assay: Neurotoxicity in Sprague-Dawley rat assessed as locomotor activity score at 10 mg/kg, ip administered 30 mins prior to test (reference value: 2.6 +/- 0.9661); format: toxicity, organism-based; conditions: in vivo, 0.5 h
Rattus norvegicus [18] = assay: Neurotoxicity in Sprague-Dawley rat assessed as transfer arousal score at 10 mg/kg, ip administered 30 mins prior to test (reference value: 3.1 +/- 0.3162); format: toxicity, organism-based; conditions: in vivo, 0.5 h
Rattus norvegicus [19] = assay: Neurotoxicity in Sprague-Dawley rat assessed as tail elevation score at 10 mg/kg, ip administered 30 mins prior to test (reference value: 2.2 +/- 0.6325); format: toxicity, organism-based; conditions: in vivo, 0.5 h
Rattus norvegicus [20] = assay: Neurotoxicity in Sprague-Dawley rat assessed as visual placing score at 10 mg/kg, ip administered 30 mins prior to test (reference value: 1.9 +/- 0.3162); format: toxicity, organism-based; conditions: in vivo, 0.5 h
Rattus norvegicus [21] = assay: Neurotoxicity in Sprague-Dawley rat assessed as grip strength score at 10 mg/kg, ip administered 30 mins prior to test (reference value: 2.4 +/- 1.265); format: toxicity, organism-based; conditions: in vivo, 0.5 h
Rattus norvegicus [22] = assay: Neurotoxicity in Sprague-Dawley rat assessed as pinna reflex score at 10 mg/kg, ip administered 30 mins prior to test (reference value: 1.2 +/- 1.033); format: toxicity, organism-based; conditions: in vivo, 0.5 h
Rattus norvegicus [23] = assay: Neurotoxicity in Sprague-Dawley rat assessed as toe pinch score at 10 mg/kg, ip administered 30 mins prior to test (reference value: 1.8 +/- 0.6325); format: toxicity, organism-based; conditions: in vivo, 0.5 h
Rattus norvegicus [24] = assay: Neurotoxicity in Sprague-Dawley rat assessed as limb tone score at 10 mg/kg, ip administered 30 mins prior to test (reference value: 3.3 +/- 0.6749); format: toxicity, organism-based; conditions: in vivo, 0.5 h
[25] = target: Sodium-dependent dopamine transporter (Homo sapiens, UniProt Q01959); assay: Displacement of [3H]WIN 35,428 from human DAT expressed in HEK293 cells at 1 and 3 uM after 30 mins in presence of increasing concentration of cocaine by liquid scintillation counting; format: cell-based
Sodium-dependent dopamine transporter, sequence (Q01959 whole entry): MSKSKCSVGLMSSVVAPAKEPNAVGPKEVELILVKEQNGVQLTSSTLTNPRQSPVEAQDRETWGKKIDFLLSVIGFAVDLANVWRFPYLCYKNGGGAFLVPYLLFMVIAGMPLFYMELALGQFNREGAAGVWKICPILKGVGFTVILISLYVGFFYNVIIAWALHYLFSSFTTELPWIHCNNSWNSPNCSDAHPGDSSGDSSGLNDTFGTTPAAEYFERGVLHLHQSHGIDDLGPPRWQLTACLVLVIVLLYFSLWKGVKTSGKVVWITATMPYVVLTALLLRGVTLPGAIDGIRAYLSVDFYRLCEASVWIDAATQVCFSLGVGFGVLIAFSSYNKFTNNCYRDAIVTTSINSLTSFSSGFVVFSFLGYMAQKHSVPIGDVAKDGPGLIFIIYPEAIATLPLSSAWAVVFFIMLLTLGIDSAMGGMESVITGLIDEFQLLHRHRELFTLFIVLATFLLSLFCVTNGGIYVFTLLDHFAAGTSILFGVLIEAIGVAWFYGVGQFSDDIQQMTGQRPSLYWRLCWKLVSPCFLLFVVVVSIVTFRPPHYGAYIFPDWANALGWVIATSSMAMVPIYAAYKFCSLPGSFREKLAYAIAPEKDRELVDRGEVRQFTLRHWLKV
Summary of the method: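 Intact HEK-DAT cells on PDL-coated plates, in binding buffer (HEPES, NaCl, KCl, CaCl2, MgCl2, 10 μM ZnCl2, glucose, pH 7,3). Incubated with ~10 nM [3H]WIN 35,428, fixed concentrations of test compound and cocaine 0.001–1 μM, 30 min at 25 °C. Nonspecific binding defined with 30 μM mazindol. Cells lysed in 1% SDS and counted by scintillation. Reciprocal of bound (fmol) plotted against cocaine concentration as Dixon plot. Three experiments in triplicate, mean ± SD.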

Sodium-dependent noradrenaline transporter, sequence (P23975 whole entry): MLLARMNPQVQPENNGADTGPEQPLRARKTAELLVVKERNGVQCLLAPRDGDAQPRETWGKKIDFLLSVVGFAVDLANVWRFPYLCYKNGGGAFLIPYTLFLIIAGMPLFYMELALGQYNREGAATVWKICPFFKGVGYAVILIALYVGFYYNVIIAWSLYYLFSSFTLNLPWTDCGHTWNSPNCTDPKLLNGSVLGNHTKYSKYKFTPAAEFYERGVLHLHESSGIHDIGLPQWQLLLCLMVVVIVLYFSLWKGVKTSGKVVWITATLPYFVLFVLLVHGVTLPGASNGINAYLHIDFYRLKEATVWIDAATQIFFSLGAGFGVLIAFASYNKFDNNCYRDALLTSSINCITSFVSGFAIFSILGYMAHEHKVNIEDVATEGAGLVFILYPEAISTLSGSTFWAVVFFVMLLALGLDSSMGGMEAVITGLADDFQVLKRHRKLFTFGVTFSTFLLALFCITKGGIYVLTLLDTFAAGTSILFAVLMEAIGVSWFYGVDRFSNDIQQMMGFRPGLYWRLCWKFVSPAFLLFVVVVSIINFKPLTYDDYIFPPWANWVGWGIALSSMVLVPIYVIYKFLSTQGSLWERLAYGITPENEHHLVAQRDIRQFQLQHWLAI

Compound: [O-][S+](Cc1cccs1)C(c1ccccc1)c1ccccc1 (stereo not given)
- IC50 [1]: Not Active
- IC50 [2]: Not Active
- Activity (Rattus norvegicus [3]): Non-Toxic
- Activity (Rattus norvegicus [4]): Non-Toxic
- Activity (Rattus norvegicus [5]): Non-Toxic
- Activity (Rattus norvegicus [6]): Non-Toxic
- Activity (Rattus norvegicus [7]): Non-Toxic
- Activity (Rattus norvegicus [8]): Non-Toxic
- Activity (Rattus norvegicus [9]): Non-Toxic
- Activity (Rattus norvegicus [10]): Non-Toxic
- Activity (Rattus norvegicus [11]): Non-Toxic
- Activity (Rattus norvegicus [12]): Non-Toxic
- Activity (Rattus norvegicus [13]): Non-Toxic
- Activity (Rattus norvegicus [14]): Non-Toxic
- Activity (Rattus norvegicus [15]): Non-Toxic
- Activity (Rattus norvegicus [16]): 1.9
- Activity (Rattus norvegicus [17]): 2.6
- Activity (Rattus norvegicus [18]): 3.2
- Activity (Rattus norvegicus [19]): 1.8
- Activity (Rattus norvegicus [20]): 1.7
- Activity (Rattus norvegicus [21]): 3
- Activity (Rattus norvegicus [22]): 1.4
- Activity (Rattus norvegicus [23]): 1.6
- Activity (Rattus norvegicus [24]): 3.5
- inhibition [25]: Active

— ChEMBL document CHEMBL4028886 (J Med Chem, 2017)
